Reference: ChEMBL document CHEMBL5034012, “Procainamide-SAHA Fused Inhibitors of hHDAC6 Tackle Multidrug-Resistant Malaria Parasites” (J Med Chem, 2021)
The source made the active and inactive calls. The rule behind the calls is not given here.

How the values were obtained:
Plasmodium falciparum [1] = assay: Antiplasmodial activity against asynchronous asexual culture of Plasmodium falciparum NF54 assessed as parasite growth inhibition; type: functional, organism-based
Procedure, shortened: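 Asynchronous asexual NF54 cultures exposed to 7-point, 2-step serial dilutions starting at 500nM. DHA served as positive control, DMSO as negative. IC50 interpolated from three independent experiments run in triplicate.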

HepG2 = assay: cells; type: functional, cell-based; details: Homo sapiens, HepG2, 72 h
HL-60 [2] = assay: cells; type: functional, cell-based; details: Homo sapiens, HL-60, 72 h
Histone deacetylase = assay: Inhibition of human HDAC using human HeLa cell nuclear extract measured after 60 mins by fluorescence assay; type: tissue-based
Plasmodium falciparum [3] = assay: Antiplasmodial activity against synchronized ring stage Plasmodium falciparum 3D7 assessed as parasite reduction rate in lag phase by measuring time required to achieve maximum speed of action at 10 times IC50 concentration; type: functional
Procedure, shortened: (§1)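 3D7 culture of mostly rings exposed to drug for 6, 24, 48, 72 or 96h. Then washed, serially diluted 1/3 in fresh RBC and grown 3 weeks. Growth read by SYBR-green I. Number of wells with growth used to back-calculate viable parasites at each time point and derive growth parameters. One experiment, run in duplicate.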

Plasmodium falciparum [4] = assay: Antiplasmodial activity against synchronized ring stage Plasmodium falciparum 3D7 assessed as parasite reduction over one cycle upto 48 hrs at 10 times IC50 concentration; type: functional; details: time hrs <=48; procedure, shortened: as §1
Plasmodium falciparum [5] = assay: Antiplasmodial activity against Plasmodium falciparum 3D7 assessed as time to kill initial parasite load at 10 times IC50 concentration; type: functional
Procedure, shortened: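 Parasite reduction rate assay on 3D7 cultures containing mostly rings, with DHA and pyrimethamine as references. Exposure windows of 6, 24, 48, 72 and 96h; cells then washed, serially diluted 1/3 in fresh RBC and grown 3 weeks before SYBR-green I read-out. Number of wells with growth gives viable parasites per time point, per Sanz et al. One experiment in duplicate.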

Plasmodium falciparum [6] = assay: Antiplasmodial activity against Plasmodium falciparum stage IIb-III gametocytes assessed as abnormal morphology by measuring rounded/swollen at highest concentration measured after 72 hrs using Geimsa staining based assay; type: functional
Procedure, shortened: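 Day-4 stage IIb-III gametocytes (asexuals removed by N-acetyl glucosamine), about 1% gametocytemia at 2% hematocrit, treated 72h at 10, 5, 1 or 0.5 µM against 0.1% DMSO. Then washed and recultured with daily medium changes. Morphology and parasitemia scored daily on Giemsa-stained thin smears.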

Plasmodium falciparum [7] = assay: Antiplasmodial activity against Plasmodium falciparum NF54 late stage IV-V gametocytes assessed as reduction in number of exflagellation centers in at 1 uM treated for 72 hrs; type: functional, organism-based
Procedure, shortened: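 Synchronous gametocytes induced; asexual forms removed with N-acetyl glucosamine for 5 days. Day-9 stage IV-V gametocytes, about 1% gametocytemia at 2% hematocrit, treated 72h at 10, 5, 1 or 0.5 µM against 0.1% DMSO. Then washed and recultured with daily medium changes. […], pelleted cells mixed 1:1 with human serum. Exflagellation centers counted over ≥10 fields at 40× within one hour. Two independent experiments; one-way ANOVA.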

[8] = molecular target: Histone deacetylase (Homo sapiens) (UniProt Q13547+O15379+Q9UBN7+Q92769+Q9UQL6+Q8WUI4+Q9BY41+Q96DB2+P56524+Q9UKV0+Q969S8); assay: Inhibition of human HDAC using human HeLa cell nuclear extract 1 uM by fluorescence assay
Procedure, shortened: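 HeLa nuclear extract (3x10⁻³mg) incubated with compound and 43 µM Tosyl-Gly-Pro-Lys(Ac)-AMC. Buffer: 25mM Tris-HCl pH 8, 140mM NaCl, 3mM KCl, 1mM MgCl₂. Run 45 min at 37°C, then trypsin (1mg/mL) 15min at RT, then ethanol. AMC fluorescence read at ex 380/em 460nm. Background subtracted; data normalized to DMSO. Duplicates in ≥2 independent experiments.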

Plasmodium falciparum [9] = assay: Antiplasmodial activity against Cambodian multidrug-resistant Plasmodium falciparum isolate incubated for 96 hrs measured by SYBR Green 1 assay; type: functional, organism-based
Procedure, shortened: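 Cambodian isolates chosen by multidrug-resistance pattern, 10 per resistance type. Ring-synchronized cultures at 2% hematocrit and 1% starting parasitemia; 11-point 2-step dilutions from 500nM; 96h incubation, then SYBR-green I read-out. Mefloquine and monodesethylamodiaquine served as positive controls. Triplicate wells, one biological replicate per isolate.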

HL-60 [10] = assay: Cytotoxicity against human HL-60 cells assessed as inhibition of cell proliferation at 10 uM measured after 72 hrs by ATPlite assay; type: functional
Procedure, shortened: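 Cells exposed to compound for 72h; viability read by ATPlite. DMSO control. Technical triplicates, at least two biological replicates. IC50 interpolated from the curves.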

| SMILES | IC50 (Plasmodium falciparum [1]) | IC50 (HepG2) | IC50 (HL-60 [2]) | IC50 (Histone deacetylase) | further results |
| --- | --- | --- | --- | --- | --- |
| CCN(CC)CCCNC(=O)c1ccc(NC(=O)CCCCCCC(=O)NO)cc1 | 64 nM | 8200 nM | 34000 nM | 160 nM |  |
| CCC(CC)CCNC(=O)c1ccc(NC(=O)CCCCCCC(=O)NO)cc1 | > 500 nM | > 100000 nM | > 10000 nM |  |  |
| C[C@H]1[C@@H](O)O[C@@H]2O[C@@]3(C)CC[C@H]4[C@H](C)CC[C@@H]1[C@@]24OO3 [ARTENIMOL] | 3 nM |  |  |  | Time (Plasmodium falciparum [3]): 0 h; log(activity) (Plasmodium falciparum [4]): 5.12; LT99.9 (Plasmodium falciparum [5]): 21.2 h |
| CCN(CC)c1ccc(NC(=O)CCCCCCC(=O)NO)cc1 | 239 nM | 2400 nM | 2700 nM | 210 nM |  |
| O=C(CCCCCCC(=O)Nc1ccccc1)NO [VORINOSTAT] |  |  |  |  | Activity (Plasmodium falciparum [6]): <=90%; Activity (Plasmodium falciparum [7]): inactive |
| CCc1nc(N)nc(N)c1-c1ccc(Cl)cc1 [PYRIMETHAMINE] |  |  |  |  | Time (Plasmodium falciparum [3]): 24 h; log(activity) (Plasmodium falciparum [4]): 3.57; LT99.9 (Plasmodium falciparum [5]): 44.1 h |
| CCN(CC)CCNC(=O)c1ccc(NC(=O)CCCCC(=O)NO)cc1 | 410 nM |  |  |  | inhibition [8]: 60% |
| CCNCc1cc(Nc2ccnc3cc(Cl)ccc23)ccc1O [DESETHYL AMODIAQUINE] |  |  |  |  | IC50 (Plasmodium falciparum [9]): 89 nM |
| O=C(CCCCCCC(=O)Nc1ccc(C(=O)NCCN2CCOCC2)cc1)NO | 341 nM | 26000 nM |  | 230 nM | inhibition at 10 µM (HL-60 [10]): 40% |
| CC(C)(C)OC(=O)N1CCC(NC(=O)c2ccc(NC(=O)CCCCCCC(=O)NO)cc2)CC1 | 467 nM | 150000 nM | 2500 nM |  |  |
